Values after ≈ are worked out from the molar mass of the structure shown. Active and inactive are the calls of the source. No cut-off for these calls is given here.
Tests used:
[1] = tested on: Pseudomonas aeruginosa; assay: Inhibition of biofilm formation of Pseudomonas aeruginosa PAO1 at 2 to 3 ug/mL by confocal scanning laser microscopy; assay type: functional, organism-based
How it was run: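 PAO1 grown on two-well Permanox slides with curcumin 2–3 µg/mL. Stained with a LIVE/DEAD BacLight kit (SYTO 9/propidium iodide) 48 h postinoculation and imaged by confocal laser scanning microscopy with a 10× objective. Repeated twice, three replicates each.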

[2] = tested on: Pseudomonas aeruginosa; assay: Inhibition of biofilm formation of Pseudomonas aeruginosa PAO1 at 1.5 to 3 ug/mL by crystal violet staining method; assay type: functional, organism-based
How it was run: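 Static biofilm in polypropylene tubes with LB containing curcumin 1.5–3.0 µg/mL from the start of incubation; ethanol equalized across tubes. Crystal violet staining, ethanol solubilization, OD read. Three replicates.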

[3] = tested on: Pseudomonas aeruginosa; assay: Growth inhibition of Pseudomonas aeruginosa PAO1 planktonic forms; assay type: functional
How it was run: (§1)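 PAO1 grown in LB with curcumin 0.5–30.0 µg/mL from an initial OD600 of 0.02; compound predissolved in ethanol, final solvent ≤0.02% v/v. OD600 read every 5 h up to 25 h; colony counts taken. n = 6, standard error.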

[4] = tested on: Pseudomonas aeruginosa; assay: Growth inhibition of Pseudomonas aeruginosa PAO1 planktonic forms at >5 ug/mL; assay type: functional, organism-based; how it was run: as §1
[5] = tested on: Pseudomonas aeruginosa; assay: Down regulation of rhlA expression in Pseudomonas aeruginosa PAO1 at 3 ug/mL by microarray gene expression analysis; assay type: functional, organism-based
How it was run: (§2)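 PAO1 grown in triplicate in LB with curcumin 3 µg/mL, starting at OD600 ~0.02, at 37 °C and 200 rpm for 10 h (~2 OD600). RNA was isolated from 5 mL of culture, and 10 µg was amplified for microarray expression analysis.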

[6] = tested on: Pseudomonas aeruginosa; assay: Down regulation of lasI expression in Pseudomonas aeruginosa PAO1 at 3 ug/mL by microarray gene expression analysis; assay type: functional, organism-based; how it was run: as §2
[7] = tested on: Pseudomonas aeruginosa; assay: Down regulation of virulence factor production in Pseudomonas aeruginosa PAO1 assessed as reduction in elastase production at 1 to 5 ug/mL relative to untreated control; assay type: functional
How it was run: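 Culture grown with or without curcumin for 24 h at 37 °C in PTSB (5% peptone, 0.25% tryptic soy broth). Filtered supernatant was added to elastin-congo red in 10 mM Na2HPO4, pH 7, and shaken for 4 h at 37 °C. After centrifugation, OD495 was read and normalised to cell density.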

[8] = tested on: Pseudomonas aeruginosa; assay: Down regulation of virulence factor production in Pseudomonas aeruginosa PAO1 assessed as reduction in protease production at 1 to 5 ug/mL relative to untreated control; assay type: functional
How it was run: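 Culture grown with or without curcumin for 24 h at 37 °C in PTSB (5% peptone, 0.25% tryptic soy broth). Filtered supernatant was incubated with 0.8% azocasein in 50 mM K2HPO4, pH 7, for 3 h at 25 °C. The reaction was stopped with 1.5 M HCl, kept on ice 30 min and centrifuged. NaOH was added, OD440 read and normalised to cell density.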

[9] = tested on: Pseudomonas aeruginosa; assay: Down regulation of virulence factor production in Pseudomonas aeruginosa PAO1 assessed as reduction in pyocyanin production at 1.5 to 3 ug/mL; assay type: functional; design: scale not given: the % may be the effect or the level left
How it was run: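 PAO1 grown in LB with or without curcumin (1.5–3 µg mL-1) and harvested. Pyocyanin was extracted and estimated by the Mahajan-Miklos method, then normalised against live cell numbers.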

[10] = tested on: Pseudomonas aeruginosa; assay: Down regulation of phzD expression in Pseudomonas aeruginosa PAO1 at 3 ug/mL by microarray gene expression analysis; assay type: functional, organism-based; how it was run: as §2
[11] = tested on: Pseudomonas aeruginosa; assay: Effect on QS system related genes in Pseudomonas aeruginosa PAO1 at 3 ug/mL by microarray gene expression analysis; assay type: functional, organism-based; how it was run: as §2
[12] = tested on: Pseudomonas aeruginosa; assay: Antimicrobial activity against Pseudomonas aeruginosa PAO1 infected in Arabidopsis thaliana Col-0 assessed as change in bacterial count in presence of AHL/3-oxo-HSL; assay type: functional, organism-based
How it was run: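 Col-0 seedlings in liquid MS medium inoculated with PAO1 (OD600 0.02–0.04, ~2.8 × 10^8 cells/mL) plus curcumin 3.0 µg/mL, with or without exogenous AHL/3-oxo-HSL. Roots harvested after 7 days; bacteria enumerated as CFU per gram fresh weight. Triplicate experiments.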

[13] = tested on: Pseudomonas aeruginosa; assay: Antimicrobial activity against Pseudomonas aeruginosa PAO1 infected in Arabidopsis thaliana Col-0 assessed as inhibition of biofilm formation in roots at 3 ug/mL measured 7 days post dose; assay type: functional, organism-based
How it was run: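 Ten-day-old Col-0 plants in 2 mL liquid MS medium were inoculated with PAO1 (OD600 0.02–0.04) with curcumin 3.0 µg/mL added alongside the bacteria. Root-surface biofilm was imaged by confocal microscopy after BacLight live/dead staining.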

[14] = tested on: Pseudomonas aeruginosa; assay: Antimicrobial activity against Pseudomonas aeruginosa PAO1 infected in Arabidopsis thaliana Col-0 assessed as protection against infection of roots at 3 ug/mL measured 7 days post dose; assay type: functional, organism-based
How it was run: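 In vitro root pathogenicity: ten-day-old Col-0 plants (n = 20 per treatment) in 2 mL liquid MS medium were inoculated with PAO1 at OD600 0.02–0.04 (~2.8 × 10^8 cells/mL), with curcumin 3.0 µg/mL added together with the bacteria. A non-inoculated control was kept. Plant mortality was recorded 7 days after inoculation; triplicate experiments.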

[15] = tested on: Pseudomonas aeruginosa; assay: Down regulation of QS system in Pseudomonas aeruginosa PAO1 assessed as reduction in total homoserine lactone production at 5 ug/mL by HPLC relative to untreated control; assay type: functional
[16] = tested on: Pseudomonas aeruginosa; assay: Down regulation of QS system in Pseudomonas aeruginosa PAO1 assessed as reduction in C4-HSL production at 1 ug/mL by HPLC; assay type: functional; design: scale not given: the % may be the effect or the level left
[17] = tested on: Pseudomonas aeruginosa; assay: Down regulation of QS system in Pseudomonas aeruginosa PAO1 assessed as reduction in 3-oxo-C12-HSL production at 1 ug/mL by HPLC; assay type: functional; design: scale not given: the % may be the effect or the level left

COc1cc(/C=C/C(=O)CC(=O)/C=C/c2ccc(O)c(OC)c2)ccc1O [CURCUMIN]
inhibition [1]: Active
inhibition [2]: Active
MIC [3]: 30 µg/mL (≈ 81.4 µM)
growth inhibition (GI) [4]: inactive
Activity [5]: Active
Activity [6]: Active
fold change (FC) [7]: 2
fold change (FC) [8]: 2
Activity [9]: 60%
Activity [10]: Active
Activity [11]: Active
Activity [12]: inactive
inhibition [13]: Active
inhibition [14]: Active
fold change (FC) [15]: 3
Activity [16]: >2%
Activity [17]: 25%
